Experiment [1] deals with T1, Angiotensin II receptor (AT-1) type-1 (Rattus norvegicus, UniProt P29089+P25095).
T1 sequence (P29089 whole entry): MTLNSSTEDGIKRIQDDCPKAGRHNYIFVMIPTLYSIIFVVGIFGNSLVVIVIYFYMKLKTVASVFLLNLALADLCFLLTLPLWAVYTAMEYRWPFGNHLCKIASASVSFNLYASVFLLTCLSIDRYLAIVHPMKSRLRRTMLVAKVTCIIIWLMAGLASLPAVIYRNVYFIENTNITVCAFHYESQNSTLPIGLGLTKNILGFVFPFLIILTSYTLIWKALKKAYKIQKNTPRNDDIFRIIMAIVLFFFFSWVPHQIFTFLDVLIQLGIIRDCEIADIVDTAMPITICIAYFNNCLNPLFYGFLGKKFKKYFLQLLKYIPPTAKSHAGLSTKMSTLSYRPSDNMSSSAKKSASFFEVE
T1 sequence (P25095 whole entry): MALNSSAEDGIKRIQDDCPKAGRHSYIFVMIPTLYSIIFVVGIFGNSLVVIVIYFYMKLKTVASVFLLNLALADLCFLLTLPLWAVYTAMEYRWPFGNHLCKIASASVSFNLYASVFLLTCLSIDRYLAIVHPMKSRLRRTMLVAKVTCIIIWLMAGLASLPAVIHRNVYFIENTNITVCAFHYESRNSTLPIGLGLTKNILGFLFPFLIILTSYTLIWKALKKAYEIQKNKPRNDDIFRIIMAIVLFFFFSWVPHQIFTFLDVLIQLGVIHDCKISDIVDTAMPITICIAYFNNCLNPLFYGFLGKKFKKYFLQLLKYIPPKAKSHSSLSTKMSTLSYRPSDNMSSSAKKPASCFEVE
Put plainly: Inhibition of [3H]angiotensin II binding to rat adrenal cortex membrane containing angiotensin II receptor, type 1. Type of experiment: tissue-based.

The test system of experiment [2] is Rattus norvegicus. Put plainly: In vivo concentration inhibiting angiotensin II (A II) induced pressor response in conscious normotensive rats 30 mins after oral administration of 2 uM/kg. Format: functional. The method in brief: (§1)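 Male Sprague-Dawley rats (280–340 g), premedicated ip with fentanyl/fluanisone and anesthetized with pentobarbital iv during preparation, then tested conscious. Vehicle or compound given orally by stomach tube at 2 μmol kg−1. A II bolus injections every 15 min for the first hour, then every 30 min, over 4 h.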

Experiment [3] has as its system Rattus norvegicus. Put plainly: In vivo concentration inhibiting angiotensin II (A II) induced pressor response in conscious normotensive rats 15 mins after oral administration of 2 uM/kg. Type of experiment: functional. The method in brief:
as §1

SMILES strings stand for the structures.

Usually Ki stands for the dissociation constant of the complex between target and ligand, obtained from inhibition or displacement. Low values mean higher affinity, high ones lower affinity. Regarding `CCCCc1nc(-c2cnccn2)cn1Cc1ccc(-c2ccccc2-c2nn[nH]n2)cc1`, in experiment [1], the Ki was found to be 40 nM. Same read-out and setting: then `CCCCc1nc(-c2ncccn2)cn1Cc1ccc(-c2ccccc2-c2nn[nH]n2)cc1`, with 59 nM; and `CCCCc1nc(-c2cccnc2C(=O)OC)cn1Cc1ccc(-c2ccccc2-c2nn[nH]n2)cc1`, with 45 nM. Take `CCCCc1nc(-c2ccc(C(=O)OC)[n+]([O-])n2)cn1Cc1ccc(-c2ccccc2-c2nn[nH]n2)cc1`: in experiment [1], the Ki stood at 54 nM.

In experiment [1], `CCCCc1nc(-c2cc(C(=O)OC)c[n+]([O-])c2)cn1Cc1ccc(-c2ccccc2-c2nn[nH]n2)cc1` returned a Ki of 41 nM. In general, Inhibition refers to the drop in the measured response relative to a control, in per cent. `CCCCc1nc(-c2ccc(C)[n+]([O-])n2)cn1Cc1ccc(-c2ccccc2-c2nn[nH]n2)cc1`: the Inhibition in the experiment on Rattus norvegicus [2] was -27%. In experiment [1], this compound displayed an inhibitory constant (Ki) of 40 nM.

In experiment [1], `CCCCc1nc(-c2cnc[n+]([O-])c2)cn1Cc1ccc(-c2ccccc2-c2nn[nH]n2)cc1` gave a Ki of 25 nM. Turning to `CCCCc1nc(-c2c(C(=O)OC)c(C)cc(C)[n+]2[O-])cn1Cc1ccc(-c2ccccc2-c2nn[nH]n2)cc1`, the Inhibition with Rattus norvegicus [2] is reported as -29%. In experiment [1], the Ki came out at 9.1 nM. For the compound `CCCCc1nc(-c2cnc(C(=O)OC)nc2C)cn1Cc1ccc(-c2ccccc2-c2nn[nH]n2)cc1`, in experiment [1], the Ki came out at 70 nM.

As for `CCCCc1nc(-c2c(C(=O)OC)ccc(C)[n+]2[O-])cn1Cc1ccc(-c2ccccc2-c2nn[nH]n2)cc1`, the Inhibition in the experiment with Rattus norvegicus [2] is given as -55%. For the same compound, the Ki in experiment [1] was determined as 4.5 nM. On to `CCCCc1nc(-c2cncc[n+]2[O-])cn1Cc1ccc(-c2ccccc2-c2nn[nH]n2)cc1`, for which the Ki in experiment [1] was determined as 243 nM. As for `CCCCc1nc(-c2ccc(C(=O)OC)cn2)cn1Cc1ccc(-c2ccccc2-c2nn[nH]n2)cc1`, the Inhibition in the experiment with Rattus norvegicus [2] is recorded as -33%. In experiment [1], this compound displayed a Ki of 12 nM. For `CCCCc1nc(Cl)c(CO)n1Cc1ccc(-c2ccccc2-c2nnn[nH]2)cc1` [LOSARTAN], the Inhibition with Rattus norvegicus [2] is on record as -33%. Consider `CCCCc1nc(-c2nc(C)cnc2C)cn1Cc1ccc(-c2ccccc2-c2nn[nH]n2)cc1`, for which, in the experiment with Rattus norvegicus [2], the Inhibition was -18%. In experiment [1], this compound displayed a Ki of 77 nM. As for `CCCCc1nc(-c2cc(C(=O)OC)cc(C)[n+]2[O-])cn1Cc1ccc(-c2ccccc2-c2nn[nH]n2)cc1`, the Ki in experiment [1] was determined as 180 nM.

With `CCCCc1nc(-c2c(C)ncc(C)[n+]2[O-])cn1Cc1ccc(-c2ccccc2-c2nn[nH]n2)cc1`, in the experiment with Rattus norvegicus [2], the Inhibition is on record as -44%. In experiment [1], this compound showed a Ki of 2.5 nM. Regarding `CCCCc1nc(-c2nc(C)cc(C)c2C(=O)OC)cn1Cc1ccc(-c2ccccc2-c2nn[nH]n2)cc1`, the Ki in experiment [1] is listed as 53 nM. Regarding `CCCCc1nc(-c2nccc[n+]2[O-])cn1Cc1ccc(-c2ccccc2-c2nn[nH]n2)cc1`, the inhibition constant Ki in experiment [1] is on record as 61 nM. In turn, `CCCCc1nc(-c2ncccc2C(=O)OC)cn1Cc1ccc(-c2ccccc2-c2nn[nH]n2)cc1` gave a Ki in experiment [1] of 40 nM. On to `CCCCc1nc(-c2c(OC)ccc(C)[n+]2[O-])cn1Cc1ccc(-c2ccccc2-c2nn[nH]n2)cc1`, for which, in the experiment with Rattus norvegicus [2], the Inhibition was -22%. In experiment [1], this compound displayed a Ki of 38 nM. As to `CCCCc1nc(-c2cncc(C(=O)OC)c2)cn1Cc1ccc(-c2ccccc2-c2nn[nH]n2)cc1`, in experiment [1], the Ki was 30 nM.

Compound `CCCCc1nc(-c2ccc(C)nn2)cn1Cc1ccc(-c2ccccc2-c2nn[nH]n2)cc1` yielded a Ki in experiment [1] of 12 nM. Also, the Inhibition in the experiment with Rattus norvegicus [3] was -30%. Turning to `CCCCc1nc(-c2ccc(C(=O)OC)c[n+]2[O-])cn1Cc1ccc(-c2ccccc2-c2nn[nH]n2)cc1`, the Ki in experiment [1] was 27 nM.

In experiment [1], `CCCCc1nc(-c2ncccc2OC)cn1Cc1ccc(-c2ccccc2-c2nn[nH]n2)cc1` displayed a Ki of 290 nM. On the same count and under the same terms, as for `CCCCc1nc(-c2nc(C)ccc2OC)cn1Cc1ccc(-c2ccccc2-c2nn[nH]n2)cc1`, the figure is 250 nM.

As for `CCCCc1nc(-c2nc(C)c[n+]([O-])c2C)cn1Cc1ccc(-c2ccccc2-c2nn[nH]n2)cc1`, the Inhibition in the experiment with Rattus norvegicus [2] is reported as -21%. In experiment [1], this compound yielded a Ki of 4.4 nM.

Consider `CCCCc1nc(-c2cncnc2)cn1Cc1ccc(-c2ccccc2-c2nn[nH]n2)cc1`, for which, in experiment [1], the Ki is reported as 42 nM. As to `CCCCc1nc(-c2ccc(C(=O)OC)nn2)cn1Cc1ccc(-c2ccccc2-c2nn[nH]n2)cc1`, the Inhibition with Rattus norvegicus [2] is -9.3%. In experiment [1], the Ki was 8.8 nM.

In turn, `CCCCc1nc(-c2nccnc2C(=O)OC)cn1Cc1ccc(-c2ccccc2-c2nn[nH]n2)cc1` had a Ki in experiment [1] of 90 nM. `CCCCc1nc(-c2cccc(OC)n2)cn1Cc1ccc(-c2ccccc2-c2nn[nH]n2)cc1` returned a Ki in experiment [1] of 25 nM. In addition, the Inhibition in the experiment on Rattus norvegicus [3] was -11%.

On to `CCCCc1nc(-c2c(C(=O)OC)ccc[n+]2[O-])cn1Cc1ccc(-c2ccccc2-c2nn[nH]n2)cc1`, for which the Ki in experiment [1] was determined as 29 nM.

In turn, `CCCCc1nc(-c2cnccc2C(=O)OC)cn1Cc1ccc(-c2ccccc2-c2nn[nH]n2)cc1` yielded a Ki in experiment [1] of 67 nM. As to `CCCCc1nc(-c2cccc(C(=O)OC)n2)cn1Cc1ccc(-c2ccccc2-c2nn[nH]n2)cc1`, in the experiment on Rattus norvegicus [2], the Inhibition was -23%. In experiment [1], this compound came in with a Ki of 19 nM. The matching figures for `CCCCc1nc(-c2ccc(C)n[n+]2[O-])cn1Cc1ccc(-c2ccccc2-c2nn[nH]n2)cc1`: -35% and 44 nM. In experiment [1], `CCCCc1nc(-c2nc(C)ccc2C(=O)OC)cn1Cc1ccc(-c2ccccc2-c2nn[nH]n2)cc1` came in with a Ki of 32 nM.

The record behind these values is ChEMBL document CHEMBL1128488, “4-Diazinyl- and 4-pyridinylimidazoles: potent angiotensin II antagonists. A study of their activity and computational characterization” (J Med Chem, 1995).
